Measurements as given in ChEMBL document CHEMBL1144302, “Triaryl bis-sulfones as a new class of cannabinoid CB2 receptor inhibitors: identification of a lead and initial SAR studies” (Bioorg Med Chem Lett, 2005).

What was measured:
[1] = Binding affinity for cannabinoid receptor 2 was determined by using [35S]GTP-gamma-S, as radioligand; format: functional, Homo sapiens
Outline: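 Human CB2 co-expressed with Gαi3 and β1γ2 in Sf9 cell membranes (7–14 pmol/mg receptor). Triplicate serial dilutions were incubated with membranes, 0.3 nM [35S]GTPγS and GDP in 20 mM HEPES, 100 mM NaCl, 5 mM MgCl2, 0.2% (w/v) lipid-free BSA, pH 7.4, for 30 min at 30°C. Reactions were stopped by filtration, and filters were washed 10× at room temperature with 20 mM HEPES/10 mM sodium pyrophosphate. Bound label was counted by liquid scintillation.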

[2] = target: Cannabinoid receptor (Homo sapiens) (UniProt P34972+P21554); test: Selectivity of cannabinoid receptor 2 over cannabinoid receptor 1; format: protein assay
Chain of Cannabinoid receptor (Homo sapiens) (P21554 whole entry, looked up): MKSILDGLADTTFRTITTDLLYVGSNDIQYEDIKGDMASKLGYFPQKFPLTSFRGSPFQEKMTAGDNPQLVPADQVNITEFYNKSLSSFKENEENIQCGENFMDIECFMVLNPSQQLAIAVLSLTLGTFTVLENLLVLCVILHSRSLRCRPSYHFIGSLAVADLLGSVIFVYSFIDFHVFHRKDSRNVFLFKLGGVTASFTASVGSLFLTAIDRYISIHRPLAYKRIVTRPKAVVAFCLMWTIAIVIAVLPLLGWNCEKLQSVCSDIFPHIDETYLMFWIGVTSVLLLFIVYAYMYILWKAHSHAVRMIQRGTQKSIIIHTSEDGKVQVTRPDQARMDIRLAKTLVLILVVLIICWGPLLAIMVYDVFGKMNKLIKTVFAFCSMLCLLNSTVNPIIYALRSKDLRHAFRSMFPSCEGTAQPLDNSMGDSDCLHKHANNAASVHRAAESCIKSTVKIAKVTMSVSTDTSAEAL
Chain of Cannabinoid receptor (Homo sapiens) (P34972 whole entry, looked up): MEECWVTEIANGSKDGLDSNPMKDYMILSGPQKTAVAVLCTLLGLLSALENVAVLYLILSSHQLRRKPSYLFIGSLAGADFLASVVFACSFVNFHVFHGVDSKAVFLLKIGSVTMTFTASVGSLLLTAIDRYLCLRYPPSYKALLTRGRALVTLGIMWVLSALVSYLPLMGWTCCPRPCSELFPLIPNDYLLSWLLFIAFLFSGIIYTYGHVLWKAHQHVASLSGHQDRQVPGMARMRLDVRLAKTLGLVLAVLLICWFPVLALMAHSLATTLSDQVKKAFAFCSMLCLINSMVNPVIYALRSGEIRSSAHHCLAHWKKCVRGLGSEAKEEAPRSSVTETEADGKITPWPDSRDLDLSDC

Cannabinoid receptor 1 = Cannabinoid receptor 1 (Homo sapiens, UniProt P21554); test: Binding affinity for cannabinoid receptor 1
Chain of Cannabinoid receptor 1 (P21554 whole entry): as the sequence (P21554 whole entry, looked up) above

Cannabinoid receptor 2 = Cannabinoid receptor 2 (Homo sapiens, UniProt P34972); test: Binding affinity for human cannabinoid receptor 2 was determined by using [3H]CP-55940 as radioligand
Chain of Cannabinoid receptor 2 (P34972 whole entry): as the sequence (P34972 whole entry, looked up) above

Structure (SMILES)	Ki [1]	Selectivity [2]	Ki (Cannabinoid receptor 1)	Ki (Cannabinoid receptor 2)
COc1ccc(S(=O)(=O)c2cc(OC)ccc2S(=O)(=O)c2ccc([C@H](C)NC(=O)c3ccc(C)cc3)cc2)cc1	289 nM	3	884 nM	–
CCCCS(=O)(=O)N[C@@H](C)c1ccc(S(=O)(=O)c2ccc(OC)cc2S(=O)(=O)c2ccc(OC)cc2)cc1	41 nM	27	1130 nM	–
CCCNC(=O)N[C@@H](C)c1ccc(S(=O)(=O)c2ccc(OC)cc2S(=O)(=O)c2ccc(OC)cc2)cc1	495 nM	145	72100 nM	–
COc1ccc(S(=O)(=O)c2cc(OC)ccc2S(=O)(=O)c2ccc([C@H](C)NC(=O)Cc3ccccc3)cc2)cc1	412 nM	1.2	478 nM	–
CCS(=O)(=O)N[C@@H](C)c1ccc(S(=O)(=O)c2ccc(OC)cc2S(=O)(=O)c2ccc(OC)cc2)cc1	1 nM	1510	1970 nM	–
COc1ccc(S(=O)(=O)c2cc(OC)ccc2S(=O)(=O)c2ccc([C@H](C)NC(=O)C(C)(C)C)cc2)cc1	38.6 nM	60	2310 nM	–
COc1ccc(S(=O)(=O)c2cc(OC)ccc2S(=O)(=O)c2ccc([C@H](C)NS(=O)(=O)c3ccc(C)cc3)cc2)cc1	495 nM	3.9	1920 nM	–
COc1ccc(S(=O)(=O)c2cc(OC)ccc2S(=O)(=O)c2ccc([C@H](C)NC(=O)Nc3ccc(F)cc3)cc2)cc1	1140 nM	15	17600 nM	–
COc1ccc(S(=O)(=O)c2cc(OC)ccc2S(=O)(=O)c2ccc([C@H](C)NS(=O)(=O)c3ccc(Cl)c(Cl)c3)cc2)cc1	2480 nM	0.05	117 nM	–
COc1ccc(S(=O)(=O)c2cc(OC)ccc2S(=O)(=O)c2ccc([C@H](C)NC(=O)C(F)(F)F)cc2)cc1	0.3 nM	783	235 nM	–
COc1ccc(C(=O)c2c(C)n(CCN3CCOCC3)c3cc(I)ccc23)cc1	–	–	–	31.2 nM
CCC(=O)N[C@@H](C)c1ccc(S(=O)(=O)c2ccc(OC)cc2S(=O)(=O)c2ccc(OC)cc2)cc1	29 nM	122	3560 nM	–
COc1ccc(S(=O)(=O)c2cc(OC)ccc2S(=O)(=O)c2ccc([C@H](C)NC(=O)Nc3ccc(C)cc3)cc2)cc1	802 nM	125	100000 nM	–
COc1ccc(S(=O)(=O)c2cc(OC)ccc2S(=O)(=O)c2ccc([C@H](C)NS(=O)(=O)c3ccccc3)cc2)cc1	239 nM	3.6	855 nM	–
CCCC(=O)N[C@@H](C)c1ccc(S(=O)(=O)c2ccc(OC)cc2S(=O)(=O)c2ccc(OC)cc2)cc1	6.2 nM	189	1170 nM	–
COc1ccc(S(=O)(=O)c2cc(OC)ccc2S(=O)(=O)c2ccc([C@H](C)NC(=O)C3CC3)cc2)cc1	15.7 nM	676	10600 nM	–
COc1ccc(S(=O)(=O)c2cc(OC)ccc2S(=O)(=O)c2ccc([C@H](C)NC(=O)c3ccc(Cl)c(Cl)c3)cc2)cc1	167 nM	0.5	84 nM	–
COc1ccc(S(=O)(=O)c2ccc([C@H](C)NC(=O)C(F)(F)F)cc2)cc1	31 nM	–	–	–
COc1ccc(C(=O)N[C@@H](C)c2ccc(S(=O)(=O)c3ccc(OC)cc3S(=O)(=O)c3ccc(OC)cc3)cc2)cc1	1260 nM	0.9	1170 nM	–
COc1ccc(S(=O)(=O)c2cc(OC)ccc2S(=O)(=O)c2ccc([C@H](C)NS(C)(=O)=O)cc2)cc1	0.4 nM	2260	905 nM	–
COc1ccc(S(=O)(=O)c2cc(OC)ccc2S(=O)(=O)c2ccc([C@H](C)NC(C)=O)cc2)cc1	7.7 nM	231	1780 nM	–
COc1ccc(S(=O)(=O)c2cc(OC)ccc2S(=O)(=O)c2ccc([C@H](C)NS(=O)(=O)Cc3ccccc3)cc2)cc1	160 nM	0.5	79 nM	–
